Source: publication PMC9753537 (ACS Omega, 2022)

target: urease (Canavalia ensiformis, UniProt P07374); experiment: In vitro urease inhibition assay; format: biochemical
In short: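 Enzyme preincubated with test compound in phosphate buffer (pH 6.8) for 10 min at 37 °C, then phenol and alkali reagents added. Absorbance read at 625 nm, with thiourea as the standard inhibitor. Percent inhibition calculated from absorbance, run in triplicate.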

urease, sequence (P07374 whole entry, looked up): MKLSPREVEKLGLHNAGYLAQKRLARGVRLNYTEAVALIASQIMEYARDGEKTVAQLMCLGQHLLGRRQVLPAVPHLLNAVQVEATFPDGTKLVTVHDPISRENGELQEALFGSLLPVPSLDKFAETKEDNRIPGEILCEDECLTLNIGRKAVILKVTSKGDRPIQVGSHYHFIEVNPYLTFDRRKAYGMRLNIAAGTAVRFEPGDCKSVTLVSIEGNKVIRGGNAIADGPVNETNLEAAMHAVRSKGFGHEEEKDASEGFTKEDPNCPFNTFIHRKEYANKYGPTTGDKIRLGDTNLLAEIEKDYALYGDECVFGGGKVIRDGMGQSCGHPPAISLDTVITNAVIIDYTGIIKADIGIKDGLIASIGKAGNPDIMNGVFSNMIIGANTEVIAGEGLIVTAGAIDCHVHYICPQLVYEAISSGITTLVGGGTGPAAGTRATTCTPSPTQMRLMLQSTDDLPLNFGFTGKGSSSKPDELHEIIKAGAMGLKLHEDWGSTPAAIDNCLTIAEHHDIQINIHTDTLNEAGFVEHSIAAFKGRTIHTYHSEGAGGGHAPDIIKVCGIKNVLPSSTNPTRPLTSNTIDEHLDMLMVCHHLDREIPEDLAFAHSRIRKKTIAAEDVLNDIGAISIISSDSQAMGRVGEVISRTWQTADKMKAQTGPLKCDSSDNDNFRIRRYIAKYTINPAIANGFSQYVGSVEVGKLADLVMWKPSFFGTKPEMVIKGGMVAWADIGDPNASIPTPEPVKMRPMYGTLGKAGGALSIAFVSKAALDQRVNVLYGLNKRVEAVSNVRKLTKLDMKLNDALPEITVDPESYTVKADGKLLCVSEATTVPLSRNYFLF

| IC50 | Structure (SMILES) |
| --- | --- |
| 89.7 ± 8.35 µM | COc1ccc(C=NNC(=O)C(C)c2ccc(-c3ccccc3)c(F)c2)c(F)c1 (stereo not drawn) [Compound 21, N′-(2-Fluoro-4-methoxybenzylidene)-2-(2-fluoro-[1,1′-biphenyl]-4-yl)propanehydrazide] |
| 79.2 ± 7.94 µM | COc1ccc(OC)c(C=NNC(=O)C(C)c2ccc(-c3ccccc3)c(F)c2)c1 (stereo not drawn) [Compound 24, N′-(2,5-Dimethoxybenzylidene)-2-(2-fluoro-[1,1′-biphenyl]-4-yl)propanehydrazide] |
| 56.1 ± 4.89 µM | COc1cc(C=NNC(=O)C(C)c2ccc(-c3ccccc3)c(F)c2)ccc1F (stereo not drawn) [Compound 12, N′-(4-Fluoro-3-methoxybenzylidene)-2-(2-fluoro-[1,1′-biphenyl]-4-yl)propanehydrazide] |
| 25.1 ± 1.13 µM | CC(C(=O)NN=Cc1ccc(O)c(O)c1O)c1ccc(-c2ccccc2)c(F)c1 (stereo not drawn) [Compound 5, 2-(2-Fluoro-[1,1′-biphenyl]-4-yl)-N′-(2,3,4-trihydroxybenzylidene)propanehydrazide] |
| 55.8 ± 3.04 µM | COc1ccc(C=NNC(=O)C(C)c2ccc(-c3ccccc3)c(F)c2)c(OC)c1OC (stereo not drawn) [Compound 9, 2-(2-Fluoro-[1,1′-biphenyl]-4-yl)-N′-(2,3,4-trimethoxybenzylidene)propanehydrazide] |
| 55.7 ± 3.82 µM | COc1ccccc1C=NNC(=O)C(C)c1ccc(-c2ccccc2)c(F)c1 (stereo not drawn) [Compound 19, 2-(2-Fluoro-[1,1′-biphenyl]-4-yl)-N′-(2-methoxybenzylidene)propanehydrazide] |
| 59.5 ± 4.28 µM | CC(C(=O)NN=Cc1cccc(C(F)(F)F)c1)c1ccc(-c2ccccc2)c(F)c1 (stereo not drawn) [Compound 25, 2-(2-Fluoro-[1,1′-biphenyl]-4-yl)-N′-(3-(trifluoromethyl)benzylidene)propanehydrazide] |
| 26.5 ± 0.44 µM | COc1cc(C=NNC(=O)C(C)c2ccc(-c3ccccc3)c(F)c2)ccc1Oc1ccccc1 (stereo not drawn) [Compound 18, 2-(2-Fluoro-[1,1′-biphenyl]-4-yl)-N′-(3-methoxy-4-phenoxybenzylidene)propanehydrazide] |
| 81 ± 8.43 µM | CCOc1cc(C=NNC(=O)C(C)c2ccc(-c3ccccc3)c(F)c2)ccc1OC (stereo not drawn) [Compound 13, N′-(3-Ethoxy-4-methoxybenzylidene)-2-(2-fluoro-[1,1′-biphenyl]-4-yl)propanehydrazide] |
| 18.9 ± 0.61 µM | CC(C(=O)NN=Cc1cccc(O)c1O)c1ccc(-c2ccccc2)c(F)c1 (stereo not drawn) [Compound 30, N′-(2,3-Dihydroxybenzylidene)-2-(2-fluoro-[1,1′-biphenyl]-4-yl)propanehydrazide] |
| 53.7 ± 3.82 µM | CC(C(=O)NN=Cc1ccccc1N)c1ccc(-c2ccccc2)c(F)c1 (stereo not drawn) [Compound 6, N′-(2-Aminobenzylidene)-2-(2-fluoro-[1,1′-biphenyl]-4-yl)propanehydrazide] |
| 90.7 ± 7.71 µM | COc1cc(C=NNC(=O)C(C)c2ccc(-c3ccccc3)c(F)c2)cc(OC)c1Br (stereo not drawn) [Compound 22, N′-(4-Bromo-3,5-dimethoxybenzylidene)-2-(2-fluoro-[1,1′-biphenyl]-4-yl)propanehydrazide] |
| 55.7 ± 3.82 µM | COc1ccc(/C=N/NC(=O)C(C)c2ccc(-c3ccccc3)c(F)c2)c(Cl)c1OC (stereo not drawn) [Compound 16, (E)-N′-(2-Chloro-3,4-dimethoxybenzylidene)-2-(2-fluoro-[1,1′-biphenyl]-4-yl)propanehydrazide] |
| 52.7 ± 3.56 µM | CCOc1ccc(C=NNC(=O)C(C)c2ccc(-c3ccccc3)c(F)c2)c(OC)c1 (stereo not drawn) [Compound 11, N′-(4-Ethoxy-2-methoxybenzylidene)-2-(2-fluoro-[1,1′-biphenyl]-4-yl)propanehydrazide] |
| 86.9 ± 8.71 µM | CC(C(=O)NN=Cc1ccc(Br)cc1F)c1ccc(-c2ccccc2)c(F)c1 (stereo not drawn) [Compound 23, N′-(4-Bromo-2-fluorobenzylidene)-2-(2-fluoro-[1,1′-biphenyl]-4-yl)propanehydrazide] |
| 58.8 ± 3.99 µM | CC(C(=O)NN=Cc1ccc(Br)cc1)c1ccc(-c2ccccc2)c(F)c1 (stereo not drawn) [Compound 20, N′-(4-Bromobenzylidene)-2-(2-fluoro-[1,1′-biphenyl]-4-yl)propanehydrazide] |
| 28.1 ± 1.26 µM | CC(C(=O)NN=Cc1ccccc1[N+](=O)[O-])c1ccc(-c2ccccc2)c(F)c1 (stereo not drawn) [Compound 31, N′-(2-Nitrobenzylidene)-2-(2-fluoro-[1,1′-biphenyl]-4-yl)propanehydrazide] |
| 58.5 ± 4.28 µM | CC(C(=O)NN=Cc1ccc(-c2ccccc2)c(F)c1)c1ccc(-c2ccccc2)c(F)c1 (stereo not drawn) [Compound 28, 2-(2-Fluoro-[1,1′-biphenyl]-4-yl)-N′-((2-fluoro-[1,1′-biphenyl]-4-yl)methylene)propanehydrazide] |
| 29.2 ± 1.12 µM | CC(C(=O)NN=Cc1cccc([N+](=O)[O-])c1)c1ccc(-c2ccccc2)c(F)c1 (stereo not drawn) [Compound 7, 2-(2-Fluoro-[1,1′-biphenyl]-4-yl)-N′-(3-nitrobenzylidene)propanehydrazide] |
| 28.6 ± 1.73 µM | CC(C(=O)N/N=C/c1ccc([N+](=O)[O-])cc1)c1ccc(-c2ccccc2)c(F)c1 (stereo not drawn) [Compound 15, (E)-2-(2-Fluoro-[1,1′-biphenyl]-4-yl)-N′-(4-nitrobenzylidene)propanehydrazide] |
| 78 ± 7.63 µM | CSc1ccc(C=NNC(=O)C(C)c2ccc(-c3ccccc3)c(F)c2)cc1 (stereo not drawn) [Compound 26, 2-(2-Fluoro-[1,1′-biphenyl]-4-yl)-N′-(4-(methylthio)benzylidene)propanehydrazide] |
| 55.7 ± 3.71 µM | COc1cccc(OC)c1C=NNC(=O)C(C)c1ccc(-c2ccccc2)c(F)c1 (stereo not drawn) [Compound 14, N′-(2,6-Dimethoxybenzylidene)-2-(2-fluoro-[1,1′-biphenyl]-4-yl)propanehydrazide] |
| 57.5 ± 4.27 µM | Cc1ccc(C=NNC(=O)C(C)c2ccc(-c3ccccc3)c(F)c2)s1 (stereo not drawn) [Compound 29, 2-(2-Fluoro-[1,1′-biphenyl]-4-yl)-N′-((5-methylthiophen-2-yl)methylene)propanehydrazide] |
| 80 ± 8.61 µM | CC(C(=O)NN=Cc1ccc(O)c(Br)c1)c1ccc(-c2ccccc2)c(F)c1 (stereo not drawn) [Compound 27, N′-(3-Bromo-4-hydroxybenzylidene)-2-(2-fluoro-[1,1′-biphenyl]-4-yl)propanehydrazide] |
| 58.3 ± 3.34 µM | COc1ccc(Br)cc1C=NNC(=O)C(C)c1ccc(-c2ccccc2)c(F)c1 (stereo not drawn) [Compound 8, N′-(5-Bromo-2-methoxybenzylidene)-2-(2-fluoro-[1,1′-biphenyl]-4-yl)propanehydrazide] |
| 50.7 ± 5.17 µM | CC(C(=O)NN=Cc1cc([N+](=O)[O-])ccc1Cl)c1ccc(-c2ccccc2)c(F)c1 (stereo not drawn) [Compound 10, N′-(2-Chloro-5-nitrobenzylidene)-2-(2-fluoro-[1,1′-biphenyl]-4-yl)propanehydrazide] |
| 53.7 ± 3.81 µM | CC(C(=O)NN=Cc1cccc2ccccc12)c1ccc(-c2ccccc2)c(F)c1 (stereo not drawn) [Compound 4, 2-(2-Fluoro-[1,1′-biphenyl]-4-yl)-N′-(naphthalen-1-ylmethylene)propanehydrazide] |
